Assay [1] concerns CCRF-CEM. In words: Inhibition of HIV-2 induced cytopathicity against CEM cell. To be noted: Homo sapiens. It counts as functional, cell-based. The essentials: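 CEM cells at 4 × 10^5 per mL infected with HIV-2 at ∼100 CCID50 per mL of cell suspension, then mixed 1:1 with serial compound dilutions. Giant cell formation scored microscopically after 4 days.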
A general note: Cytopathic effects are the visible damage that an infection or toxin causes in cultured cells.

For assay [2], the system named is CCRF-CEM. The assay is described as follows: Inhibition of HIV-1 induced cytopathicity against CEM cell. The class given is functional, cell-based. To be noted: Homo sapiens. The essentials:
(§1)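 HIV-1 or HIV-2 at ~100 CCID50 per mL infecting CEM (4 × 10^5 cells/mL) or MT-4 (3 × 10^5 cells/mL) cells, mixed 1:1 with compound dilutions in microtiter wells. After 4 days, giant cell formation (CEM) or virus-induced cytopathicity (MT-4) scored microscopically.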

Assay [3] concerns MT4. In words: Inhibition of HIV-2 induced cytopathicity against MT-4 cell. The class given is functional, cell-based. To be noted: Homo sapiens. The essentials: as §1
Assay [4] deals with CCRF-CEM. In words: Cytostatic concentration against CEM cell. It counts as functional. To be noted: Homo sapiens.
Assay [5] concerns MT4. In words: Inhibition of HIV-1 induced cytopathicity against MT-4 cell. It counts as functional, cell-based. To be noted: Homo sapiens. The essentials:
as §1

Assay [6] concerns MT4. The assay is described as follows: Cytostatic concentration against MT-4 cell. To be noted: Homo sapiens. The class given is functional.
The test system of assay [7] is MT-4 (human). In words: Cytostatic concentration against MT-4 cell.
The subject of assay [8] is CEM (human). In words: Inhibition of HIV-2 induced cytopathicity against CEM cell.

What is called pEC50 is the EC50 on a negative log10 scale, so that one unit is a factor of ten. High values mean a small EC50, low ones a large EC50. For orientation: CC50 means the concentration giving 50% cytotoxicity. Low readings indicate harm at low concentration, high ones better tolerance by the cells.

pEC50: −log10 of the molar value.

With `COC(=O)C(C)NP(=O)(OCC1OC(n2cc(C)c(=O)n(CCCCCCBr)c2=O)CC1N=[N+]=[N-])Oc1ccccc1` (stereo unspecified), the pEC50 in assay [1], in assay [2], in assay [3] and in assay [5] was less than 5.00 in each case. The CC50 in assay [4] and in assay [6] was 22 µM throughout.

Regarding `Cc1cn([C@@H]2O[C@H](CO[Si](C)(C)C(C)(C)C)C3(OS(=O)(=O)C=C3N)[C@H]2O[Si](C)(C)C(C)(C)C)c(=O)[nH]c1=O` (stereo partly specified), the midpoint of cytotoxicity in assay [7], the CC50, lay at 12 µM. Moreover, the pEC50 is less than 5.22 in assay [8], 7.30 in assay [2] and less than 5.22 in assay [3].

For `Cc1cn([C@@H]2O[C@H](CO[Si](C)(C)C(C)(C)C)[C@@]3(OS(=O)(=O)C=C3N)[C@H]2O[Si](C)(C)C(C)(C)C)c(=O)n(CC#Cc2cn([C@@H]3C[C@@H](N=[N+]=[N-])[C@H](CO)O3)c(=O)[nH]c2=O)c1=O`, the figures for the pEC50 in assay [2], in assay [3] and in assay [5] were 6.70, less than 5.00 and 6.48, respectively. In addition, the CC50 in assay [4] is greater than 250 µM; in assay [6] it was 31 µM.

Take `Cc1cn([C@@H]2CC(N=[N+]=[N-])[C@H](CO)O2)c(=O)n(CC#CCn2c(=O)c(C)cn([C@@H]3O[C@H](CO[Si](C)(C)C(C)(C)C)[C@@]4(OS(=O)(=O)C=C4N)[C@H]3O[Si](C)(C)C(C)(C)C)c2=O)c1=O` (stereo partly specified): the pEC50 in assay [1] is less than 4.30; in assay [2], 6.64; in assay [3], less than 3.60; in assay [5], 6.00. Moreover, the CC50 in assay [4] was greater than 250 µM; in assay [6], 106 µM.

`COC(=O)C(C)NP(=O)(OC[C@H]1C=C[C@@H](n2cc(C)c(=O)n(CCCCCCn3c(=O)c(C)cn([C@@H]4O[C@H](CO[Si](C)(C)C(C)(C)C)[C@@]5(OS(=O)(=O)C=C5N)[C@H]4O[Si](C)(C)C(C)(C)C)c3=O)c2=O)O1)Oc1ccccc1` (stereo partly specified): the pEC50 in assay [1] is less than 4.30; in assay [2], 6.40; in assay [3], less than 4.30; in assay [5], 6.24. Moreover, the CC50 in assay [4] is greater than 250 µM; in assay [6] it was 37 µM.

Turning to `Cc1cn([C@@H]2C[C@@H](N=[N+]=[N-])[C@H](CO)O2)c(=O)n(C/C=C/Cn2c(=O)c(C)cn([C@@H]3O[C@H](CO[Si](C)(C)C(C)(C)C)[C@@]4(OS(=O)(=O)C=C4N)[C@H]3O[Si](C)(C)C(C)(C)C)c2=O)c1=O`, the pEC50 is 4.24 in assay [1], 6.47 in assay [2], less than 3.60 in assay [3] and 6.15 in assay [5]. The CC50 in assay [4] and in assay [6] was greater than 250 µM each time.

Regarding `Cc1cn([C@@H]2C[C@@H](N=[N+]=[N-])[C@H](CO)O2)c(=O)n(CCOCCn2c(=O)c(C)cn([C@@H]3O[C@H](CO[Si](C)(C)C(C)(C)C)[C@@]4(OS(=O)(=O)C=C4N)[C@H]3O[Si](C)(C)C(C)(C)C)c2=O)c1=O`, the pEC50 in assay [1] is less than 4.30; in assay [2] it was 6.74; in assay [3], less than 3.60; in assay [5] it was 6.51. Further, the half-maximal cytotoxic concentration (CC50) in assay [4] and in assay [6] was greater than 250 µM in each case.

Consider `COC(=O)C(C)NP(=O)(OC[C@@H]1O[C@H](n2cc(C)c(=O)n(CCCCCCn3c(=O)c(C)cn([C@@H]4O[C@H](CO[Si](C)(C)C(C)(C)C)[C@@]5(OS(=O)(=O)C=C5N)[C@H]4O[Si](C)(C)C(C)(C)C)c3=O)c2=O)C[C@H]1O)Oc1ccccc1` (stereo partly specified), for which the pEC50 in assay [1] is less than 4.30; in assay [2], 6.60; in assay [3], less than 4.30; in assay [5] it was 6.03. Also, the values for the CC50 in assay [4] and in assay [6] were 104 µM and 25 µM, respectively.

As to `Cc1cn([C@@H]2O[C@H](CO[Si](C)(C)C(C)(C)C)[C@@]3(OS(=O)(=O)C=C3N)[C@H]2O[Si](C)(C)C(C)(C)C)c(=O)n(CC#Cc2cn([C@@H]3C=C[C@H](CO)O3)c(=O)[nH]c2=O)c1=O`, the pEC50 in assay [1] was less than 5.00; in assay [2], 6.96; in assay [3] it was less than 5.00; in assay [5], 6.74. Also, the CC50 was 21 µM in assay [4] and 8 µM in assay [6].

Consider `COC(=O)C(C)NP(=O)(OC[C@@H]1O[C@H](n2cc(C)c(=O)n(CCCn3c(=O)c(C)cn([C@@H]4O[C@H](CO[Si](C)(C)C(C)(C)C)[C@@]5(OS(=O)(=O)C=C5N)[C@H]4O[Si](C)(C)C(C)(C)C)c3=O)c2=O)C[C@H]1O)Oc1ccccc1` (stereo partly specified), for which the pEC50 in assay [1] was less than 4.30; in assay [2], 6.60; in assay [3], less than 4.30; in assay [5], 6.48. Further, the CC50 in assay [4] is greater than 250 µM; in assay [6], 31 µM.

As for `COC(=O)C(C)NP(=O)(OC[C@H]1C=C[C@@H](n2cc(C)c(=O)n(CCCn3c(=O)c(C)cn([C@@H]4O[C@H](CO[Si](C)(C)C(C)(C)C)[C@@]5(OS(=O)(=O)C=C5N)[C@H]4O[Si](C)(C)C(C)(C)C)c3=O)c2=O)O1)Oc1ccccc1` (stereo partly specified), the pEC50 in assay [1] is 4.82; in assay [2] it was 6.77; in assay [3], 4.59; in assay [5], 6.74. Moreover, the CC50 in assay [4] was 123 µM; in assay [6], 28 µM.

In the case of `COC(=O)C(C)NP(=O)(OC[C@@H]1O[C@H](n2cc(C)c(=O)n(CCCn3c(=O)c(C)cn([C@@H]4O[C@H](CO[Si](C)(C)C(C)(C)C)[C@@]5(OS(=O)(=O)C=C5N)[C@H]4O[Si](C)(C)C(C)(C)C)c3=O)c2=O)C[C@H]1N=[N+]=[N-])Oc1ccccc1` (stereo partly specified), the pEC50 in assay [1] is less than 3.60; in assay [2] it was 6.19; in assay [3], less than 3.60; in assay [5], 5.49. Also, the CC50 in assay [4] and in assay [6] was greater than 250 µM each time.

With `Cc1cn([C@@H]2O[C@H](CO[Si](C)(C)C(C)(C)C)[C@@]3(OS(=O)(=O)C=C3N)[C@H]2O[Si](C)(C)C(C)(C)C)c(=O)n(CC#CC#CCn2c(=O)c(C)cn([C@H]3O[C@@H](CO[Si](C)(C)C(C)(C)C)[C@]4(OS(=O)(=O)C=C4N)[C@@H]3O[Si](C)(C)C(C)(C)C)c2=O)c1=O`, the pEC50 in assay [1] is less than 3.60; in assay [2], less than 4.30; in assay [3], less than 3.60; in assay [5], less than 4.30. For the same molecule, the CC50 in assay [4] was greater than 250 µM; in assay [6], 65 µM.

With `Cc1cn([C@@H]2O[C@H](CO[Si](C)(C)C(C)(C)C)[C@@]3(OS(=O)(=O)C=C3N)[C@H]2O[Si](C)(C)C(C)(C)C)c(=O)n(CC#Cc2cn([C@@H]3C[C@@H](O)[C@H](CO)O3)c(=O)[nH]c2=O)c1=O`, the pEC50 was less than 5.00 in assay [1], 6.26 in assay [2], less than 5.00 in assay [3] and 6.36 in assay [5]. For the same molecule, the values for the CC50 in assay [4] and in assay [6] were 21 µM and 15 µM, respectively.

For `COC(=O)C(C)NP(=O)(OC[C@@H]1O[C@H](n2cc(C)c(=O)n(CCCCCCn3c(=O)c(C)cn([C@@H]4O[C@H](CO[Si](C)(C)C(C)(C)C)[C@@]5(OS(=O)(=O)C=C5N)[C@H]4O[Si](C)(C)C(C)(C)C)c3=O)c2=O)C[C@H]1N=[N+]=[N-])Oc1ccccc1` (stereo partly specified), the results for the pEC50 in assay [1], in assay [2] and in assay [3] were less than 3.60, 5.77 and less than 3.60, respectively. Further, the CC50 in assay [4] and in assay [6] was greater than 250 µM each time.

As for `Cc1cn([C@@H]2O[C@H](CO[Si](C)(C)C(C)(C)C)[C@@]3(OS(=O)(=O)C=C3N)[C@H]2O[Si](C)(C)C(C)(C)C)c(=O)n(CCCn2c(=O)c(C)cn([C@H]3C[C@H](N=[N+]=[N-])[C@@H](CO)O3)c2=O)c1=O`, the values for the pEC50 in assay [2] and in assay [5] were 7.05 and 6.42, respectively. Besides, the CC50 in assay [4] and in assay [6] was greater than 100 µM throughout.

Consider `COC(=O)C(C)NP(=O)(OCC1OC(n2cc(C)c(=O)n(CCCBr)c2=O)CC1N=[N+]=[N-])Oc1ccccc1` (stereo unspecified), for which the pEC50 in assay [1], in assay [2], in assay [3] and in assay [5] was less than 4.30 in each case. Moreover, the CC50 turned out to be 41 µM in assay [4] and 44 µM in assay [6].

Values taken from ChEMBL document CHEMBL1132538, “Potential multifunctional inhibitors of HIV-1 reverse transcriptase. Novel [AZT]-[TSAO-T] and [d4T]-[TSAO-T] heterodimers modified in the linker and in the dideoxynucleoside region” (J Med Chem, 1999).
